Calb biofilm kill = clotrimazole potentiators killing C. albicans biofilm, primary screen, 4-compound mixtures | C. albicans biofilm persisters + clotrimazole, fluorescence viability; primary screen in compound mixtures of four per well | inhibition, % at 7.6 µM | 120,000 compounds, 0.02% hits;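 active = inhibition above 30.3% in the primary screen of four-compound pools, then above 30% when the compound was retested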;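 also: compounds exposed to preformed 24 h biofilms for 48 h; 0% = untreated biofilm control and 100% = clotrimazole plus chlorhexidine kill blank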
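Probe or stimulus – Clotrimazole 50 µg/mL co-treatment · System – C. albicans biofilms · Schedule – 24 h biofilm formation, then 48 h compound exposure, 37 °C · Evaluation – percent inhibition of biofilm viability · Technique – 2-h Alamar Blue fluorescence, 535/590 nm excitation/emission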
eIF4E-4G inh = eIF4E–eIF4G protein interaction inhibitors, primary screen, biochemical, uHTS, TR-FRET, eIF4GI fragment | Eukaryotic translation initiation factor 4E (Mus musculus) + Eukaryotic translation … | TR-FRET eIF4E-eIF4GI(517-606) binding, 2 h | inhibition, % at 21.7 µM | 220,000 compounds, 0.37% hits;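 active = inhibition above about 30%, limit read from the data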;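 also: 0% = full FRET control wells and 100% = background wells lacking eIF4GI fragment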
14-3-3 Bad inh = inhibitors of 14-3-3 zeta/Bad binding, primary screen, biochemical, TR-FRET, bovine 14-3-3 zeta; TR-FRET 14-3-3zeta/Dy647-pBad peptide displacement, 1 h; 220,000 compounds, 0.71% hits; AID 781, 2007; 14-3-3 protein zeta/delta (Bos taurus), P63103; inhibition, % at 21.7 µM;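 active = inhibition above about 70%, limit read from the data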;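 also: 0% = full 14-3-3 plus peptide FRET controls and 100% = background without 14-3-3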
p97 ATPase inh = inhibitors of human p97 ATPase, primary screen, biochemical | Transitional endoplasmic reticulum ATPase (Homo sapiens), P55072 | recombinant p97 ATPase, Kinase-Glo ATP luminescence, 3 h | inhibition, % at 8 µM | 220,000 compounds, 0.42% hits | AID 1481, 2009; in the data active = inhibition above about 15%;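 also: 0% = DMSO vehicle and 100% = wells lacking enzyme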
Hck Nef HTS = inhibitors of Nef-activated human Hck kinase, primary screen, biochemical, Z-Lyte FRET, 384-well, Hck-YEEI | Tyrosine-protein kinase HCK (Homo sapiens), P08631 | Recombinant Hck-YEEI plus Nef, Z-Lyte FRET kinase assay | inhibition, % at 20 µM | 220,000 compounds, 0.68% hits | AID 463187, 2010;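 active = Hck-Nef kinase inhibition above about 50%, limit read from the data; inactive = inhibition below that limit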;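 also: 0% = DMSO with Hck plus Nef and 100% = Hck alone without Nef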
PERK inh = block of dimerizer-induced PERK translation repression, primary screen, PERK inhibitor project, CHO PERK-DD cells, SEAP luminescence, HTS; inhibition, % at 5.6 µM; Eukaryotic translation initiation factor 2-alpha kinase 3 (Homo sapiens), Q9NZJ5; CHO PERK-DD fusion, SEAP luminescence translation reporter; AID 1416, 2008; 220,000 compounds, 0.17% hits;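 active = inhibition above the mean inhibition of all tested compounds plus 3 SD, set separately per screening campaign, cut at about 2.9% in these data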;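 also: PERK kinase domain activated by AP20187 dimerizer at 100 nM; 0% = DMSO with dimerizer and 100% = rapamycin at 8.4 µM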
p97 confirm = p97 ATPase inhibitors, retest, confirmation, biochemical; shares compounds with p97 ATPase inh; recombinant p97 ATPase, Kinase-Glo ATP luminescence; inhibition, % at 8 µM; 760 compounds, 44% hits;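 active = percent inhibition of p97 ATPase above a set limit, the primary screen's mean plus 3 SD, cut at about 15% in these data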;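 also: 0% = DMSO wells and 100% = wells lacking p97 protein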
The depositor's hits bear a star; . = no result shown; ! = not active in a repeat. Compounds with a hit are over-represented: about 2.2% of the library has one in this group of screens.

SMILES	Calb biofilm kill	eIF4E-4G inh	14-3-3 Bad inh	p97 ATPase inh	Hck Nef HTS	PERK inh	p97 confirm
CCNC(=O)Oc1ccc[nH]c1=O	8	0	-2	17*	-12	1	5
COc1ccc(OC)c(-c2csc(N(Cc3ccco3)C(=O)c3cccs3)n2)c1	.	-7	-5	0	2	0	.
COc1ccccc1/C=C/C=N/NC(=O)c1ccccn1	6	-2	-9	-6	19	0	.
CS(=O)(=O)c1sc(C#N)c2c1C(=O)CC(c1ccccc1)C2 (stereo not drawn)	23	-1	-11	25*	-26	1	22*
O=C(NNC(=S)NC(=O)C12CC3CC(CC(C3)C1)C2)c1ccncc1	.	-14	0	8	7	0	.
CCOC(=O)c1c(-c2ncc(C(F)(F)F)cc2Cl)noc1C	9	0	-13	1	-7	2	.
CCn1c(/C=C/N(C(C)=O)c2ccccc2)[n+](CCCS(=O)(=O)[O-])c2cc(Cl)c(Cl)cc21	17	-5	4	18*	15	0	5
Cc1cccc(C)c1NC(=O)CSCc1cccc(CSCC(=O)Nc2c(C)cccc2C)n1	.	1	3	16*	-1	0	4
COc1ccccc1-c1nnc(Sc2nc([N+](=O)[O-])nn2C)o1	.	8	-7	16*	2	2	24*
NC(=O)CCn1ccc2ccccc21	16	-2	3	0	4	1	.
CC1=NN(Cc2ccccc2)C(=O)C1C(c1ccc(Cl)cc1)C(C#N)C#N (stereo not drawn)	15	4	-26	18*	4	2	9
CCCCn1[nH]c(-c2ccccc2)cc1=O	4	14	-4	21*	4	1	6
COC(=O)/C(C#N)=C(/Nc1ccc(F)c(Cl)c1)C(F)(F)F	34	7	-10	-1	6	2	.
N#C/C(=C/c1ccco1)C(N)=S	6	-1	-4	27*	13	2	10
O=C(O)c1cccc(Nc2ncnc3ccc(Br)cc23)c1	9	0	7	17*	0	2	21*
COc1ccc(N2CC(NC(=O)N3CCc4ccccc43)CC2=O)cc1OC (stereo not drawn)	4	-3	1	3	27	1	.
CC1=NN(c2ccc(C)c(C)c2)C(=O)/C1=C/c1ccc2c(c1)n(C)c(=O)n2C	9	0	-11	25*	1	1	-1
Cc1ccc2c(C(=O)CCl)c(C)[nH]c2c1	18	-6	-4	36*	30	1	40*
Cc1nn(-c2ccc(F)cc2)c(Cl)c1/C=C/C(=O)OCC(=O)Nc1c(F)c(F)c(F)c(F)c1F	11	-2	6	3	0	1	.
CN1CN(C)c2cccc3cccc1c23	16	14	5	29*	0	0	5
CCC(C)(C)NC(=O)CN(Cc1ccccc1Cl)C(=O)CCC(=O)Nc1cc(C)ccn1	16	0	-8	-6	23	0	.
O=C1OCCN/C1=C\C(=O)c1ccc(Cl)cc1	15	10	-7	6	7	1	.
COc1ccc(-c2csc(N(Cc3ccco3)C(=O)c3cccs3)n2)cc1	11	-5	-10	39*	22	1	16*
CCC(=O)NC1=C(Cl)C(=O)C(NC(=O)CC)=C(Cl)C1=O	15	8	26	19*	5	-1	12
OCC#Cc1ncc(C(F)(F)F)cc1Cl	8	-2	-14	28*	22	1	33*
SMILES	Calb biofilm kill	eIF4E-4G inh	14-3-3 Bad inh	p97 ATPase inh	Hck Nef HTS	PERK inh	p97 confirm
Oc1c(CN2CCOCC2)cc(-c2ccccc2)cc1CN1CCOCC1	.	2	-6	1	2	0	.
Cn1cnc(S(=O)(=O)Nc2ccccc2C(=O)NCC2CC2)c1	26	-6	2	-1	21	1	.
CC(=O)c1ccc(NC(=O)C(C)N2CCN(C/C=C/c3ccccc3)CC2)cc1 (stereo not drawn)	-9	5	-15	4	24	1	.
CN1c2ccccc2C(C)(C)C12C=Nc1c(cc(N3CCOCC3)c3ccccc13)O2 (stereo not drawn)	.	2	-1	29*	0	0	3
O=S(=O)(Nc1c(S(=O)(=O)c2ccccc2)c2nc3ccccc3nc2n1C1CCCCC1)c1ccccc1	11	4	12	20*	53*	1	-1
N=c1c(C(=O)NCc2ccco2)cc2c(=O)n3ccccc3nc2n1CCc1ccccc1	10	2	-12	-4	1	0	.
O=C(CN(C(=O)Cn1nnc(-c2cccs2)n1)c1ccc2c(c1)OCCO2)NC1CCCCC1	.	-9	-2	15*	1	0	7
Cc1cc(NC2CCCCC2)nc(-c2ccccc2O)n1	.	1	22	0	3	1	.
Cc1cc(O)c(C=O)c2c1C(=O)Oc1c(CO)c(O)c3c(c1O2)C(O)OC3=O (stereo not drawn)	20	7	58	64*	33	0	24*
C=CCOC(=O)c1ccc(-n2cnc(C)n2)nc1	0	3	-1	4	20	0	.
Cc1ccc2[nH]cc(C(=O)CCl)c2c1	19	-2	2	33*	2	0	46*
CCC(Cc1ccccc1)NC(=O)CCn1cccc1 (stereo not drawn)	.	5	-19	16*	0	0	5
O=C1CC(=O)N(c2cccc(F)c2)N1	4	-1	-8	22*	1	0	9
Nc1nnc(CSCc2ccccc2Cl)s1	15	1	-8	3	5	1	.
CC1CCCC(NCC(O)COC(c2ccc(F)cc2)c2ccc(F)cc2)C1C (stereo not drawn)	8	6	52	15*	20	0	8
O=C1/C(=C/c2c[nH]c3ccccc23)CCC/C1=C\c1c[nH]c2ccccc12	7	19	1	29*	15	1	23*

Screening data deposited in PubChem by several laboratories.
